The record followed here is ChEMBL document CHEMBL3856214, “Lanostane Triterpenes Isolated from Antrodia heteromorpha and Their Inhibitory Effects on RANKL-Induced Osteoclastogenesis” (J Nat Prod, 2016).

A word on the IC50: it is the concentration at which inhibition is half-maximal.

In data set [1] the test system is BMDM. Briefly: Inhibition of RANKL-induced C57BL/6 mouse BMDM differentiation into osteoclasts after 4 days in presence of M-CSF by TRAP staining-based light microscopy. It is filed as functional. In outline: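 BMMs (6–8-week-old female C57BL/6 mouse femur/tibia marrow, 3 days with M-CSF 50 ng/mL) seeded at 4 × 10^4/well. Cultured 4 days with M-CSF (50 ng/mL), RANKL (100 ng/mL) and vehicle or compound. Fixed in 10% formalin for 5 min, then TRAP-stained by kit to show TRAP-positive multinucleated osteoclasts.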

For data set [2], the species on record is Mus musculus. Put plainly: Cytotoxicity against C57BL/6 mouse BMDM assessed as decrease in cell viability at IC50 after 4 days in presence of RANKL/M-CSF by XTT assay. It is filed as toxicity. The note with it: 96 h. (Tetrazolium assays rely on reduction of a dye to a coloured formazan, in cell work by metabolically active cells.)
Data set [3] in a line: (§1) Inhibition of RANKL-induced C57BL/6 mouse BMDM differentiation into osteoclasts after 4 days in presence of M-CSF by TRAP assay. Type of data set: functional. The note with it: C57BL/6, BMDM, 96 h. The method, boiled down: (§2)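 Bone marrow cells from femurs and tibiae of 6–8-week-old female C57BL/6 mice; after red-cell lysis, 3 days in α-MEM/10% FBS with penicillin-streptomycin and M-CSF (50 ng/mL); adherent cells kept as BMMs. BMMs (4 × 10^4/well) given M-CSF (50 ng/mL) plus RANKL (100 ng/mL) with vehicle or compound, 4 days. TRAP activity of culture supernatant with chromogenic substrate, OD 540 nm.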

Data set [4] relates to BMDM. The data set is described as §1. It is filed as functional. In outline:
as §2

Take `CC1=C(C)[C@@]2(C[C@](C)(O)[C@H]3C[C@H](O)[C@@]4(C)C5=CC[C@H]6C(C)(C)C(=O)[C@H](O)C[C@]6(C)C5=C[C@@H](O2)[C@]34C)OC1=O`: the inhibition result in data set [1] and in data set [4] was “Dose-dependent effect” in each case. The Activity entry in data set [2] is reported as “Non-Toxic”. Further, the IC50 in data set [3] was determined as 7.4 µM.
Take `CC1=C(C)[C@@]2(C[C@](C)(O)[C@H]3C[C@H](O)[C@@]4(C)C5=CC[C@H]6C(C)(C)[C@@H](O)C(=O)C[C@]6(C)C5=C[C@@H](O2)[C@]34C)OC1=O`: the inhibition result in data set [1] and in data set [4] was “Dose-dependent effect” throughout. Further, the Activity entry in data set [2] was “Non-Toxic”. For the same molecule, the half-maximal inhibitory concentration (IC50) in data set [3] is 4.5 µM.
On to `C=C(CC[C@@H](C(=O)O)[C@H]1[C@H](O)C[C@@]2(C)C3=CC[C@H]4C(C)(C)C(=O)CC[C@]4(C)C3=CC[C@]12C)C(C)C` [POLYPORENIC ACID B], for which the inhibition entry in data set [1] and in data set [4] was “Dose-dependent effect” in each case. In addition, in data set [2], the Activity result is “Non-Toxic”. Further, the IC50 in data set [3] was 4.9 µM.
